Compound activity: PubChem, NMMLSC
MEKK2 mut-MEK5 – MEK5 binding signal on mutant MEKK2 PB1, primary screen, biochemical, multiplex bead flow cytometry, Alexa488-MEK5; 290,000 compounds, 0.35% hits; AID 1530, 2009; Alexa488-MEK5 binding to MEKK2 mutant; percent response, % at 10 µM; in the data active means percent response above about 24%, passing the limit was not always enough
ABCG2 inh – ABCG2 efflux pump inhibitors, primary screen, multiplex with ABCB1, IgMXP3 cells, flow cytometry. JC-1 efflux. inhibition, % at 6.6 µM. 190,000 compounds, 0.1% hits. AID 1325, 2008;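 active means inhibition above 80%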;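 further: 0% = DMSO and 100% = nicardipine control wells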
Target sequence (Q9UNQ0 whole entry, looked up): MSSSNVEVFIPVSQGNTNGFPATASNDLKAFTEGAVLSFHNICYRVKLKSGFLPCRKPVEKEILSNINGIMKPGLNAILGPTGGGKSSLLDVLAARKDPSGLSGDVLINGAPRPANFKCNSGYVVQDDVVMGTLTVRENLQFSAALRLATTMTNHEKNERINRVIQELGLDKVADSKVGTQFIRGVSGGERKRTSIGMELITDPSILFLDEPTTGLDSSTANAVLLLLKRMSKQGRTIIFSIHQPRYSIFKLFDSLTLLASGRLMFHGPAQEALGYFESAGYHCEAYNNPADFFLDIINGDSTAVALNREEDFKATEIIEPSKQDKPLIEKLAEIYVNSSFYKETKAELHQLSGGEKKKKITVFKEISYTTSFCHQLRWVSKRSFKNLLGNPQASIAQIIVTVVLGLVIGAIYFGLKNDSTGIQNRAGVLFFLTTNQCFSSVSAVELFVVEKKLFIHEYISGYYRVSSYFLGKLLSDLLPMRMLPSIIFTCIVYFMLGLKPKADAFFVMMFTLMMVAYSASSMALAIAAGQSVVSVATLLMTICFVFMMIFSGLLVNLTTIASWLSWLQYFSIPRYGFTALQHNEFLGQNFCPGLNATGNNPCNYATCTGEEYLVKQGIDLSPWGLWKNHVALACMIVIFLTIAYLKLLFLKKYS
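Times: 10 min at 25 °C | Test system: Two drug-resistant human cell lines, ABCG2 and ABCB1 | Quantity: 3 million cells/mL final, two lines in 1:1 ratio | Signal: Flow cytometry, 530 nm JC-1 signal | Dosing: Compound at 6.6 µM | Controls: Nicardipine and DMSO wells | Reagent: JC-1 as fluorescent efflux pump substrate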
ABCB1 inh – ABCB1 efflux pump inhibitors, primary screen, cell-based, multiplex, flow cytometry, ABCG2 counter-screen | ATP-dependent translocase ABCB1 (Homo sapiens), P08183 | CCRF-Adr cells, JC-1 efflux | inhibition, % at 6.6 µM | 190,000 compounds, 0.067% hits; in the data active means inhibition above about 40%;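 further: 0% = vehicle and 100% = reference inhibitor; higher value means more JC-1 retained so stronger ABCB1 efflux block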
MEKK3 PB1 HTS – modulators of MEKK3-MEK5 PB1 binding, primary screen, biochemical, wildtype MEKK3, multiplex bead flow cytometry, Alexa488-MEK5; Mitogen-activated protein kinase kinase kinase 3 (Homo sapiens), Q99759; bead-based flow cytometry, Alexa488-MEK5 binding to MEKK3; actives lie on both sides; 0 = blocked by unlabeled MEK5, 100 = vehicle; binding response (% of control), % at 10 µM; 290,000 compounds, 1.4% hits; AID 1529, 2009;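 active means binding response more than 3 SD above or below the average of its plate-row segment, actives on both sides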;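 further: Alexa488 bead fluorescence after subtracting the streptavidin-only scavenger bead signal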
Efflux pump mplx – inhibitors of Candida efflux pumps in yeast, primary screen, S. cerevisiae, Nile Red, multiplex; S. cerevisiae Candida pump triplex; inhibition, % at 10 µM; 330,000 compounds, 0.44% hits;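 active means plate passing quality check with inhibition over a set limit, or well fluorescence over plate mean plus 4 SD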;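 further: Nile Red retained in pooled yeast measured as flow cytometry median fluorescence; 0% = buffer negative control and 100% = Enniatin B positive control; higher means more Nile Red kept so more efflux inhibition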
MEKK2wt PB1 HTS – modulators of MEK5 binding to wildtype MEKK2, primary screen, biochemical, multiplex bead flow cytometry, Alexa488-MEK5. Mitogen-activated protein kinase kinase kinase 2 (Homo sapiens), Q9Y2U5. Alexa488-MEK5 binding to MEKK2 WT; actives lie on both sides. binding response (% of control), % at 10 µM. 290,000 compounds, 1.1% hits; in the data active means binding response below about 67% or above about 130%
Cmpd fluor yeast – flagged as fluorescent in efflux inhibitor counter-screen; shares compounds with Efflux pump mplx; S. cerevisiae AD/pABC3, compound fluorescence, flow cytometry; fluorescence ratio to DMSO, % at 10 µM; 1,700 compounds, 4% hits;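 active means fluorescence ratio to DMSO above its plate's cutoff, the plate mean ratio plus 5 SD, cut at about 210% in these data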;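 further: unstained yeast with no Nile Red so the signal is compound autofluorescence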
Mdr1 pump inh – inhibitors of Candida albicans Mdr1 efflux, confirmation, flow cytometry, singleplex, Cherry Pick1 set; AID 588518, 2011; shares compounds with Efflux pump mplx; S. cerevisiae AD/CaMDR1, Nile Red efflux; inhibition, % at 10 µM; 1,700 compounds, 1% hits; in the data active means inhibition above about 26%;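 further: 0% = DMSO vehicle and 100% = reference inhibitor; higher means more Nile Red retained so more efflux inhibition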
Cdr2 pump inh – inhibitors of Candida albicans Cdr2 efflux pump, confirmation, S. cerevisiae AD/CaCDR2, flow cytometry, cherry pick 1, singleplex; shares compounds with Efflux pump mplx; Nile Red retention; Nile Red retention ratio vs DMSO, % at 10 µM; 1,700 compounds, 4% hits; in the data active means Nile Red retention ratio vs DMSO above about 190%;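 further: higher ratio means more blocking of Cdr2 efflux of the dye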
Cdr1 pump inh – inhibitors of Candida albicans Cdr1 efflux pump, confirmation, S. cerevisiae AD/CaCDR1, flow cytometry, cherry pick 1, singleplex; shares compounds with Efflux pump mplx; Nile Red efflux; inhibition, % at 10 µM; 1,700 compounds, 1% hits; AID 588522, 2011;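 active means inhibition above the screen-wide mean plus twice its standard deviation, cut at about 32% in these data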
* = called active by the depositor; / = no result given. This is a sample that favours compounds with a hit; in the whole collection about 2.5% have one here.

SMILES	MEKK2 mut-MEK5	ABCG2 inh	ABCB1 inh	MEKK3 PB1 HTS	Efflux pump mplx	MEKK2wt PB1 HTS	Cmpd fluor yeast	Mdr1 pump inh	Cdr2 pump inh	Cdr1 pump inh
CCOc1ncccc1C(=O)OCC(=O)Nc1ccc2c(c1)OCO2	0	1	0	104	0	101	/	/	/	/
Cc1nc2ccc(NC(=O)CCC3CCCC3)cc2s1	-1	/	/	104	0	104	/	/	/	/
COc1ccc(CN2CCN(S(=O)(=O)c3ccc(NC(C)=O)cc3)CC2)cc1OC	/	5	1	/	0	/	/	/	/	/
NCCN1C(=O)S/C(=C\c2ccc3c(c2)OCO3)C1=O	-2	/	/	102	0	104	/	/	/	/
Cc1cc(NC(=O)CCC(=O)N(CC(=O)NC2CCCC2)Cc2ccc(F)cc2)no1	10	1	1	105	0	112	110	0	114	0
CCC(=O)NCCc1nc2cc(NC(=O)c3ccco3)ccc2n1C	3	/	/	97	0	101	/	/	/	/
N#Cc1cnc(NN)nc1	-8	2	1	63	0.9*	74	107	0	106	0
Cc1ccc(N(C(=O)c2ccc(S(=O)(=O)N3CCOCC3)cc2)C2C=CS(=O)(=O)C2)cc1 (centres undefined)	4	5	1	101	0	97	/	/	/	/
C#CCOCCOCCOCCNc1nc(N2CCN(C(=O)[C@H](CCCCN)n3cc(CN)nn3)CC2)nc(N2CCN(C(=O)[C@H](CCC(=O)O)n3cc([C@@H](N)CCSC)nn3)CC2)n1	/	/	/	/	0	/	/	/	/	/
COC(=O)c1ccc(N2NC(=O)/C(=C/c3ccc(OC)c(OC)c3)C2=O)cc1	5	/	/	102	0	101	/	/	/	/
CC(Oc1cc2oc(=O)c3c(c2cc1Cl)CCC3)C(=O)NCCCn1ccnc1 (centres undefined)	14	/	/	104	0	107	/	/	/	/
COc1ccc(S(=O)(=O)N2CCOC2CNC(=O)C(=O)NCc2ccccc2OC)cc1 (centres undefined)	7	/	/	101	1.1*	104	102	0	96	0
Cc1cc(/C=N/NC(N)=S)c(C)n1-c1ccc(Cl)c(Cl)c1	-2	-3	-1	99	-2	101	/	/	/	/
Cc1nc(N2CCC(C)CC2)c2c(C)c(C(=O)Nc3cccc(C(F)(F)F)c3)sc2n1	-4	-1	0	99	0	107	/	/	/	/
CC1=C(C)C(c2ccccc2)NC(=S)N1 (centres undefined)	-2	0	0	99	5.5*	93	103	0	104	0
CCOc1cc(C(=O)OC(C(=O)NC(=O)NC)c2ccccc2)ccc1OCC(=O)N1CCOCC1 (centres undefined)	/	/	/	/	0	/	/	/	/	/
CCOC(=O)c1csc(NC(=O)c2ccc3c(c2)OCCO3)n1	0	/	/	102	0	99	/	/	/	/
CCc1cc(=O)oc2cc(OCC(=O)NC3CC(C)(C)NC(C)(C)C3)ccc12	4	/	/	103	0	111	/	/	/	/
CCN1C(=O)[C@H]2[C@@H](c3ccc(-c4cccc(Cl)c4)cc3)N3CCCC[C@@]3(C(=O)OC)[C@H]2C1=O	/	/	/	/	0.7*	/	98	0	119	0
CC(C)CNC(=S)Nc1ccccc1F	0	-6	-1	94	0	104	/	/	/	/
O=S(=O)(c1cccc2cccnc12)N1CCN(c2ccccc2)CC1	0	0	0	101	17*	101	110	0	102	0
COc1ccc(NC(=O)CSc2nnc(Cc3cccs3)n2-c2ccc(C)cc2)cc1	-3	4	1	93	0	91	97	0	97	0
Cc1cccc(C(C)C)c1NC(=O)Cc1ccc(S(=O)(=O)N2CCOCC2)s1	/	/	/	/	0.5*	/	285*	1	112	0
CCOc1ccc(S(=O)(=O)N2CCN(C(=O)c3ccncc3)CC2)cc1	1	/	/	98	7.4*	102	89	0	91	0
O=C(/C=C/c1ccccc1[N+](=O)[O-])NCCc1ccc(F)cc1	-8	1	0	80	0.4*	79	88	0	184	0
SMILES	MEKK2 mut-MEK5	ABCG2 inh	ABCB1 inh	MEKK3 PB1 HTS	Efflux pump mplx	MEKK2wt PB1 HTS	Cmpd fluor yeast	Mdr1 pump inh	Cdr2 pump inh	Cdr1 pump inh
CCN(CC)c1nc2ccccc2n2cnnc12	0	5	0	98	0	99	/	/	/	/
O=C(NCCc1cccc(Cl)c1)c1cccs1	3	9	0	103	0	101	/	/	/	/
COc1ccc(-c2cnc(SCC(=O)Nc3cc(C)on3)n2Cc2ccco2)cc1	/	2	1	/	0	/	/	/	/	/
CCc1ccccc1NC(=S)N(CCOC)C(C)c1ccco1 (centres undefined)	3	/	/	111	0	109	/	/	/	/
CC1(C(=O)NCCCN2CCOCC2)Oc2cccnc2NC1=O (centres undefined)	-1	1	0	102	0	94	/	/	/	/
COc1cc(Cl)c(C)cc1NC(=O)CN1CCN(C(=O)C2CC2)CC1	/	/	/	/	0	/	/	/	/	/
O=C(Nc1ccc2nc3n(c(=O)c2c1)CCCCC3)c1cc([N+](=O)[O-])ccc1F	-3	/	/	98	0.7*	97	94	0	90	0
COc1cc(/C(C#N)=C/c2cccc3ccccc23)c([N+](=O)[O-])cc1OC	-2	7	2	94	5.5*	95	101	0	91	0
